Experimental data taken from BindingDB's records for doi:10.1021/jm100062h (Ferrara University, 2010).

What follows are compounds tested against T1, Transient receptor potential cation channel subfamily A member 1 (Homo sapiens, UniProt O75762) (assay: Activation of TRPA1 channel).
T1 sequence (O75762 whole entry): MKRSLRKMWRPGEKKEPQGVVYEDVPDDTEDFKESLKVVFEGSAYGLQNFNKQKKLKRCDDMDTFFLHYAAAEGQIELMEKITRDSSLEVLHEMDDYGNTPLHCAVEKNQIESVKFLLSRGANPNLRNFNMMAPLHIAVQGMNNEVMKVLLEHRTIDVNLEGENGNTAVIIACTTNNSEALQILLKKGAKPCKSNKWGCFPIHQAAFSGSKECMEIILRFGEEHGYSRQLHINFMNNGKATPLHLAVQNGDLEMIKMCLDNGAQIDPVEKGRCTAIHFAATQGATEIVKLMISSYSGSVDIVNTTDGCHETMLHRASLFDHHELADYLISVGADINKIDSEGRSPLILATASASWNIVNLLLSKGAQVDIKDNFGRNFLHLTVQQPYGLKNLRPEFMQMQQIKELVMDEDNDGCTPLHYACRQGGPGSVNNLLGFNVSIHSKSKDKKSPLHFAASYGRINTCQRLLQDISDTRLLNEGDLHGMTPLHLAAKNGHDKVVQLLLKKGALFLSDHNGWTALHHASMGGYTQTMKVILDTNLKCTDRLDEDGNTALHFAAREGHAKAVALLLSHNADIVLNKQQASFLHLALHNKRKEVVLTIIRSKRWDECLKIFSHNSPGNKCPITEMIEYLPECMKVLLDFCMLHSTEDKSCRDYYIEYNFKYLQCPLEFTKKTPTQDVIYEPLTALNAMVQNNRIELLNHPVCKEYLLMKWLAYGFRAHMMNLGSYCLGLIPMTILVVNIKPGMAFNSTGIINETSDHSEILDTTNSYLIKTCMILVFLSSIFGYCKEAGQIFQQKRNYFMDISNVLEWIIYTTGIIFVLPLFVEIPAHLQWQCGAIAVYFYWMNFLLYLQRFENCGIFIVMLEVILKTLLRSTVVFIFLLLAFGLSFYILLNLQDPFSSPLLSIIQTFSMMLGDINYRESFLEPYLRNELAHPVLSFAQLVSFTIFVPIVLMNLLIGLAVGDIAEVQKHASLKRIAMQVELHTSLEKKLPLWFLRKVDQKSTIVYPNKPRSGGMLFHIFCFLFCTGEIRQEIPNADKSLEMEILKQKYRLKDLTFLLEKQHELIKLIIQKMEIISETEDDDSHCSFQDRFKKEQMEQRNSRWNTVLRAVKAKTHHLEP
Outline: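 Cell lines transfected with TRPA1 and loaded with a calcium-sensitive dye, read on FLIPR. Calcium influx is counted as the change in fluorescence above background. Each material was tested by preincubation or by direct addition. Calcium counts are expressed as a percentage of the control calcium count.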
In the case of `CC(C)[C@@H]1CC[C@@H](C)C[C@H]1O`, the EC50 is reported as 28.4 µM.

These compounds were tested against T1, Transient receptor potential cation channel subfamily A member 1 (assay: Antagonist activity at human TRPA1 channel expressed in CHO cells assessed as inhibition of cinnamaldehyde-induced intracellular calcium influx).
`CCC(N=O)C(C)=Cc1cncc2ccccc12` (stereo unspecified) [1-(isoquinolin-4-yl)-2-methylpent-1-en-3-one oxime] showed an IC50 of over 100 µM.
In the case of `CCC(N=O)C(C)=Cc1ccc(C)nc1` (stereo unspecified) [2-methyl-1-(6-methylpyridin-3-yl)pent-1-en-3-one oxime], the IC50 is reported as over 100 µM.
`CCC(N=O)C(C)=Cc1cnc2ccccc2c1` (stereo unspecified) [2-methyl-1-(quinolin-3-yl)pent-1-en-3-one oxime] was tested, and the IC50 was over 100 µM.
In the case of `CCC(N=O)C(C)=Cc1cnccc1C` (stereo unspecified) [2-methyl-1-(4-methylpyridin-3-yl)pent-1-en-3-one oxime], the IC50 is reported as over 100 µM.
For `CCC(N=O)C(C)=Cc1ccc(C(F)(F)F)nc1` (stereo unspecified) [2-methyl-1-(6-(trifluoromethyl)pyridin-3-yl)pent-1-en-3-one oxime], the IC50 was over 100 µM.
